Results from ChEMBL document CHEMBL2417491, “Design, synthesis and biological evaluation of aryl pyrimidine derivatives as potential leishmanicidal agents” (Bioorg Med Chem Lett, 2013).
Active and inactive are the calls of the source. The rule behind the calls is not given here.

Key:
[1] = test system: Syrian golden hamster; test: Toxicity in golden hamster at 50 mg/kg, ip; format: organism-based, Mesocricetus auratus; design: dose 50 mg/kg, route intraperitoneal; conditions: in vivo
[2] = test system: Leishmania donovani; test: Antileishmanial activity against Leishmania donovani infected in golden hamster assessed as inhibition of parasite multiplication at 50 mg/kg, ip for 5 days measured after 7 days by Giemsa staining-based assay; format: functional; conditions: for inhibition in vivo at 50 mg/kg: route intraperitoneal
In short: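 Hamsters infected with L. donovani received test compounds at 50 mg/kg/day ip for 5 days, starting after the infection was established. Parasite burden was determined by Giemsa staining. Efficacy was expressed as percent inhibition, comparing treated animals, untreated animals and the initial count in treated animals.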

[3] = test system: Leishmania donovani; test: Antileishmanial activity against Leishmania donovani amastigotes infected in mouse J774A1 cells after 72 hrs by luciferase reporter gene assay; format: functional, organism-based; conditions: J774.A1, 72 h
In short: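 Macrophage cells were seeded at 4 × 10³ per well, held 24 h in a CO₂ incubator, and then infected with 4 × 10⁴ promastigotes, which transform into intracellular amastigotes. Compounds were added at 0.62–40 and incubated 72 h. Read-out was luminescence after Steady-Glo addition, with inhibition derived against untreated controls. IC₅₀ is the mean of two independent experiments.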

[4] = (§1) Selectivity index, ratio of CC50 for African green monkey Vero cells to IC50 for Leishmania donovani amastigotes; format: functional
In short: (§2)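 Calculated as CC₅₀ on Vero cells divided by IC₅₀ on L. donovani intramacrophage amastigotes. Both values come from 72 h assays: MTT for Vero cells and a luciferase reporter for amastigotes.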

[5] = Cytotoxicity against African green monkey Vero cells after 72 hrs by MTT assay; format: cell-based; conditions: chlorocebus sabaeus
In short: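 Monkey kidney Vero cells were exposed to compounds for 72 h. Viable cells were detected with MTT, and CC₅₀ was estimated by the Huber & Koella method. Values are the mean of two independent experiments.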

[6] = test system: Leishmania donovani; test: Antileishmanial activity against Leishmania donovani infected in golden hamster assessed as inhibition of parasite multiplication at 40 mg/kg, ip for 5 days measured after 7 days by Giemsa staining-based assay; format: functional, organism-based; design: dose 40 mg/kg
In short: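 Reference-drug arm in the L. donovani-infected hamster model, dosed at 40 mg/kg ip daily for 5 days. After the infection was established, parasite burden was assessed by Giemsa staining. Percent inhibition came from comparing treated with untreated animals and with the initial count in treated animals.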

[7] = test system: Vero; test: as §1; format: functional; in short: as §2
[8] = Cytotoxicity against mouse J774A1 cells after 72 hrs; format: cell-based; conditions: j774.a1, 72 h
[9] = test system: Leishmania donovani; test: Antileishmanial activity against Leishmania donovani infected in golden hamster assessed as inhibition of parasite multiplication at 30 mg/kg, po for 5 days measured after 7 days by Giemsa staining-based assay; format: functional

Row | Molecule | Activity [1] | inhibition [2] | IC50 [3] | inhibition in vivo at 50 mg/kg [2] | Ratio CC50/IC50 [4] | CC50 at 72 h [5] | inhibition [6] | Ratio CC50/IC50 [7] | Activity [8] | inhibition in vivo at 30 mg/kg [9]
1 | COc1cc(/C=C/c2cc(SC)nc(N)n2)cc(OC)c1OC | Non-toxic | inactive | > 40 µM |  |  |  |  |  |  | 
2 | CCOc1cc(/C=C/c2cc(SC)nc(N)n2)ccc1OC1CCCCO1 (stereo not given) | Non-toxic |  | 12.9 µM | 33.5% | 19 | 248 µM |  |  |  | 
3 | COc1ccc(/C=C/c2cc(SC)nc(N)n2)cc1OC | Non-toxic |  | 2 µM | 47.1% | 62 | 125 µM |  |  |  | 
4 | CSc1cc(/C=C/c2ccc(OS(=O)(=O)[O-])cc2)nc(N)n1.[Na+] | Non-toxic |  | 6.3 µM | 55.1% | 48 | 301 µM |  |  |  | 
5 | COc1ccc(Nc2cc(/C=C/c3ccc(OCc4ccccc4)cc3)nc(N)n2)cc1 | Non-toxic |  | 0.5 µM | 78.1% | 116 | 57.8 µM |  |  |  | 
6 | CSc1cc(/C=C/c2ccc(O)cc2)nc(N)n1 | Non-toxic |  |  |  |  |  |  |  |  | 
7 | COc1ccc(/C=C/c2cc(SC)nc(N)n2)cc1 | Non-toxic |  | 9.1 µM | 54.4% | 27 | 250 µM |  |  |  | 
8 | Sodium stibogluconate |  |  |  |  |  |  | 88.5% | > 7 |  | 
9 | CSc1cc(/C=C/c2ccc(OCc3ccccc3)cc2)nc(N)n1 | Non-toxic |  | 2 µM | 88.4% | 188 | 376 µM |  |  | Non-toxic | 
10 | CCCCCCCCCCCCCCCCOP(=O)([O-])OCC[N+](C)(C)C [MILTEFOSINE] |  |  |  |  | 4 |  |  |  |  | 98.1%
11 | CSc1cc(/C=C/c2ccc(OC3CCCCO3)cc2)nc(N)n1 (stereo not given) | Non-toxic |  | 3.6 µM | 54.4% | 34 | 122 µM |  |  |  | 
12 | COc1ccc(Nc2cc(/C=C/c3ccc(OC4CCCCO4)cc3)nc(N)n2)cc1 (stereo not given) | Non-toxic |  | 2.7 µM | 78.2% | 128 | 345 µM |  |  |  | 
13 | COc1cc(/C=C/c2cc(SC)nc(N)n2)ccc1O | Non-toxic |  |  |  |  |  |  |  |  | 
